Measurements: the RNAGym collection of RNA variant scans (doi:10.1126/science.aae0568)
This sample holds only a part of the variants without activity.

B1: tRNA (parent)
chain: GUUCCGUUGGCGUAAUGGUAACGCGUCUCCCUCCUAAGGAGAAGACUGCGGGUUCGAGUCCCGUACGGAACG

Variants of: B1
Assay: yeast fitness relative to wild type (ratio to wild type); higher = fitter; tRNA-Arg(CCU), competitive growth, 37 C, YPD
Outline: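 Start and end populations of a pooled competition were compared by 100-nucleotide paired-end sequencing of gene amplicons. The Saccharomyces cerevisiae strains carried tRNA-Arg(CCU) gene variants at the native genomic locus, synthesised with a 3% per-site mutation rate at 69 sites, and competed in YPD at 37°C for 24 hours in six parallel replicates. Darwinian fitness relative to wild type was based on the change in genotype frequencies. Genotypes required ≥ 100 starting reads, and estimates < 0.5 were set to 0.5.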

Row | Variant | yeast fitness
1 | G48A C60U A70U | 0.71
2 | G48A G50A | 0.973
3 | G48C C62G A65U | ≤ 0.5
4 | G48A G56A A65G | 0.718
5 | U47C | 1
6 | U47G | 0.633
7 | U47A | 0.99
8 | A45G U47C | 1.01
9 | G48C G63C | 0.705
10 | G48A G58A U59G G67A | ≤ 0.5
11 | A45U U47A C60G | ≤ 0.5
12 | A45C U53A C60G | 0.536
13 | C46A G67A | 0.88
14 | U47G C62G G68A | 0.525
15 | U47C G51A | 0.906
16 | A45U G48C | 0.857
17 | U47C C61G | 0.671
18 | U47G G52A C61A G67C | ≤ 0.5
19 | C46U G50C C55A G63A C66U | ≤ 0.5
20 | U47G C60A | ≤ 0.5
21 | A45C U59G | 0.713
22 | C46G A65C | 0.97
23 | C46G A65G | 0.897
24 | C46G A65U | 0.992

Row | Variant | yeast fitness
25 | G48C C61G A65U | ≤ 0.5
26 | C46G G63C G67A A70G | ≤ 0.5
27 | G48C A65G G67C | ≤ 0.5
28 | U47A C55G C66G | 0.639
29 | G48A C62U | 1.01
30 | C46U G52A U59C | 0.631
31 | A45U G56C | 0.714
32 | G48A G68C | 0.985
33 | C46A U47A | 1.04
34 | C46A C49A A70C | ≤ 0.5
35 | C46U C61G C66U A69U | ≤ 0.5
36 | C46G G48C | 1.02
37 | U47G U59A | 0.543
38 | G48A U54G A70U | ≤ 0.5
39 | A45G C49G A65U | 0.56
40 | U47G U64C | 0.622
41 | A45G C60U | 0.743
42 | A45G C60G | 0.821
43 | A45U G50A G63A G68C A69U | ≤ 0.5
44 | U47G A65C | 0.672
45 | A45U G50A C55G A70U | ≤ 0.5
46 | C46U A69U A70G | 0.761
47 | A45G G67A | 0.961
48 | A45G G67C | 0.872

Row | Variant | yeast fitness
49 | G48U C61A | ≤ 0.5
50 | A45G C62A A69C | 0.595
51 | G48A U54C A69C | 0.686
52 | G48C G50A | 0.651
53 | C46U U54C G56A | 0.642
54 | A45C U54G | 0.605
55 | C46A G56A C61A | 0.603
56 | G48A G50A U54A | 0.597
57 | C46G G52A C66U | 0.631
58 | G48C G67A | 0.873
59 | G48C G67U | 0.811
60 | C46U C61A | 0.83
61 | C46U C61U | 0.956
62 | A45C G58C | 1.06
63 | C46G G48C A65U G68A | ≤ 0.5
64 | U47C C49G | 0.909
65 | C46U C61U G67A | 0.535
66 | G48C G51C A69U | ≤ 0.5
67 | U47C G67C | 0.886
68 | U47C G67U | 0.86
69 | C46A G63A G67A | 0.552
70 | C46U C61A G67A | 0.568
71 | G48A C61G A69C | 0.603
72 | A45U C55U C62A | ≤ 0.5

Row | Variant | yeast fitness
73 | A45U U53G G67A | ≤ 0.5
74 | G48A C49A | 0.969
75 | A45G C49A | 0.609
76 | U47A G51A C55U | 0.642
77 | A45U A57U U59G U64G | ≤ 0.5
78 | G48C C60A | 0.644
79 | A45G C46G U54G A70C | ≤ 0.5
80 | A45C U64C A65C | 0.965
81 | G48A G52C A57C C62A | ≤ 0.5
82 | G48C G56A C61A | ≤ 0.5
83 | C46U A57U | 1
84 | C46U C49A C60A A70C | ≤ 0.5
85 | C46U A69C | 0.976
86 | C46U A69U | 1.03
87 | A45U C60U G68A | 0.575
88 | A45U G68A A70C | 0.641
89 | A45U C66G | 0.617
90 | G48C G52C | 0.552
91 | C46U G48A C55U U59A | ≤ 0.5
92 | C46A U47G C49A G52A G58C U64G A65G | ≤ 0.5
93 | G48A C60G | 0.583
94 | A45U G50A | 1.01
95 | C46G A57C | 0.61
96 | C46G A57U | 0.907

Row | Variant | yeast fitness
97 | C46U G63A A69C | 0.833
98 | A45U A57G | 0.917
99 | C46U C55A | 0.587
100 | C46U C66G | 0.949
101 | C46U C66A | 0.853
102 | C46G C60A | 0.576
103 | G48C U59C | 0.929
104 | G48C U59G | 0.722
105 | A45G C49U C55G C61G | 0.732
106 | A45U G56A A69C | 0.766
107 | C46A G48A U64G | 0.951
108 | U47C C49A G51A C55A C60A | ≤ 0.5
109 | C46U C49A A65U | 0.554
110 | C46G C49A U54C G58C | ≤ 0.5
111 | C46U U54C G68A | ≤ 0.5
112 | A45C G58A C62U A69C | 0.59
113 | C46A G58A | 0.837
114 | C46A C62U A69C | 0.69
115 | U47C G48C A65C | 0.619
116 | C46A G48C U59G | 0.534
117 | A45U C46G G63A | ≤ 0.5
118 | G48C C62U | 0.899
119 | U47C U54C | 0.843
120 | C46U G56C A69U | 0.54

Row | Variant | yeast fitness
121 | A45U G51C G68A | ≤ 0.5
122 | C46A G52A | 0.816
123 | G48A U64G | 1
124 | G48A G56C A65G | 0.543
125 | A45G G48A G56C C60G | ≤ 0.5
126 | A45U C62U | 1.07
127 | A45U C62G | 0.837
128 | A45U C62U C66U | 0.704
129 | C46G C61G A65C | 0.574
130 | U47A U64A | 0.677
131 | G48A U54C C66U | ≤ 0.5
132 | G48A G63A | 0.887
133 | C46G U59G C61G | ≤ 0.5
134 | C46A U64A A65C | 0.978
135 | A45G G48C G56A | 0.968
136 | A45U G68C | 0.66
137 | A45U G68A | 0.926
138 | A45U G68U | 0.836
139 | C46U C49U U53C | 0.703
140 | C46G G48C U64G | ≤ 0.5
141 | C46G U59C | 1.05
142 | U47G A57U C60A | 0.555
143 | C46G C49U A65U A69C | ≤ 0.5
144 | A45G A69C | 0.912

Row | Variant | yeast fitness
145 | A45G A69U | 1.01
146 | U47A G52C | 0.581
147 | U47A G52A | 0.821
148 | G48A C66A G68U A70C | ≤ 0.5
149 | C46G C49A G67C | ≤ 0.5
150 | C46G C49A G67A | 0.606
151 | G48C C55A C61U | ≤ 0.5
152 | C46A G48C | 0.924
153 | G48A C61G | 0.559
154 | C46G C60A G67U | 0.536
155 | C46A G68A A70C | 1.11
156 | C46U G58C C60A | 0.637
157 | C46A U59C | 0.898
158 | C46A U59G | 1.06
159 | A45U G50U G68C A69U | ≤ 0.5
160 | A45U G67A | 0.767
161 | U47C A57G A65U C66A A69C | ≤ 0.5
162 | C46A A57C C60A | ≤ 0.5
163 | A45G C49A C62A | ≤ 0.5
164 | G48C G67C A70U | 0.53
165 | C46U C49G G68A | 0.64
166 | G48A A70C | 0.956
167 | G48A A70U | 1.04
